Source: ChEMBL document CHEMBL4373711, “Development of 3,5-Dinitrophenyl-Containing 1,2,4-Triazoles and Their Trifluoromethyl Analogues as Highly Efficient Antitubercular Agents Inhibiting Decaprenylphosphoryl-β-d-ribofuranose 2'-Oxidase” (J Med Chem, 2019)
Converted amounts (≈) assume the structure as drawn. The source made the active and inactive calls. No cut-off for these calls is given here.

Tests used:
[1] = Genotoxicity in Salmonella typhimurium TA98 at 30 uM in absence of rat liver S9 fraction by Ames test; type: toxicity; conditions: salmonella enterica subsp. enterica serovar typhimurium, s9, 30 µM
[2] = tested on: Mycobacterium tuberculosis; assay: Antitubercular activity against Mycobacterium tuberculosis H37Rv; type: functional
[3] = tested on: Mycobacterium kansasii; assay: Antimycobacterial activity against Mycobacterium kansasii CNCTC My 235/80 after 7 days; type: functional; conditions: CNCTC My 235/80, 168 h
Procedure, shortened: (§1)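 Microdilution in Šula's semisynthetic medium; compounds in DMSO at 32–0.03 µM. Inoculum from 1.0 McFarland suspension diluted 10-4. […] Isoniazid and rifampicin as reference drugs.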

[4] = tested on: Mycobacterium kansasii; assay: Antimycobacterial activity against Mycobacterium kansasii 6509/96 after 14 days; type: functional; conditions: 6509/96, 336 h; procedure, shortened: as §1
[5] = tested on: A-431; assay: Cytotoxicity against human A431 cells assessed as reduction in cell viability after 48 hrs by CellTiter 96 aqueous one solution assay; type: cell-based; conditions: A-431, 48 h
[6] = tested on: Mycobacterium kansasii; assay: Antimycobacterial activity against Mycobacterium kansasii 6509/96 after 21 days; type: functional; conditions: 6509/96, 504 h; procedure, shortened: as §1
[7] = tested on: Mycobacterium kansasii; assay: Antimycobacterial activity against Mycobacterium kansasii 6509/96 after 7 days; type: functional; conditions: 6509/96, 168 h; procedure, shortened: as §1
[8] = tested on: Staphylococcus aureus; assay: Antibacterial activity against Staphylococcus aureus subsp. aureus ATCC 29213 CCM 4223 measured after 24 to 48 hrs by alamar blue dye based broth microdilution assay; type: functional, organism-based
[9] = tested on: Mycobacterium avium; assay: Antimycobacterial activity against Mycobacterium avium CNCTC My 330/88 after 14 days; type: functional; conditions: CNCTC My 330/88, 336 h
Procedure, shortened: (§2)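 M. avium was tested by microdilution in Šula's semisynthetic medium, with compounds dissolved in DMSO and serially diluted from 1000 down to 1. Inoculum was a 1.0 McFarland suspension diluted 10-5. Plates were incubated at 37 °C and read at 14 and 21 days. […] Isoniazid and rifampicin served as standards.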

[10] = tested on: HepG2; assay: Cytotoxicity against human HepG2 cells assessed as reduction in cell viability after 48 hrs by CellTiter 96 aqueous one solution assay; type: cell-based; conditions: HepG2, 48 h
[11] = tested on: Mycobacterium kansasii; assay: Antimycobacterial activity against Mycobacterium kansasii CNCTC My 235/80 after 21 days; type: functional; conditions: CNCTC My 235/80, 504 h; procedure, shortened: as §1
[12] = tested on: Mycobacterium tuberculosis; assay: Antimycobacterial activity against Mycobacterium tuberculosis H37Rv CNCTC My 331/88 after 14 days; type: functional; conditions: H37Rv CNCTC My 331/88, 336 h
Procedure, shortened: (§3)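 M. tuberculosis strains (H37Rv and clinical MDR/XDR isolates) tested by microdilution in Šula's semisynthetic medium. Compounds were dissolved in DMSO and tested at 32 to 0.03 µM in twofold steps. Inoculum was a 1.0 McFarland suspension diluted 10-3. Plates were incubated at 37 °C and read at 14 and 21 days.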

[13] = tested on: Candida albicans; assay: Antifungal activity against Candida albicans ATCC 24433 CCM 8320 measured after 24 to 48 hrs by alamar blue dye based broth microdilution assay; type: functional, organism-based
[14] = tested on: Mycobacterium kansasii; assay: Antimycobacterial activity against Mycobacterium kansasii CNCTC My 235/80 after 14 days; type: functional; conditions: CNCTC My 235/80, 336 h; procedure, shortened: as §1
[15] = tested on: Mycobacterium avium; assay: Antimycobacterial activity against Mycobacterium avium CNCTC My 330/88 after 21 days; type: functional; conditions: CNCTC My 330/88, 504 h; procedure, shortened: as §2
[16] = Cytotoxicity against human A431 cells assessed as cell viability at 30 uM after 48 hrs by CellTiter 96 aqueous one solution assay relative to control; type: cell-based, A-431; conditions: read-out: Activity
Procedure, shortened: (§4)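 HepG2 (DMEM, 10% FBS, 1 mM pyruvate) or A431 (DMEM, 10% FBS) seeded 10,000 cells/well, 24 h at 37 °C, 5% CO2, then 30 µM compound for 48 h. MTS reagent 60 min, absorbance 490 nm, background subtracted; 0.1% DMSO vehicle = 100%, 10% SDS = 0% viability.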

[17] = Cytotoxicity against human HepG2 cells assessed as cell viability at 30 uM after 48 hrs by CellTiter 96 aqueous one solution assay relative to control; type: cell-based; conditions: read-out: Activity; procedure, shortened: as §4
[18] = tested on: Mycobacterium tuberculosis; assay: Antimycobacterial activity against Mycobacterium tuberculosis H37Rv CNCTC My 331/88 after 21 days; type: functional; conditions: H37Rv CNCTC My 331/88, 504 h; procedure, shortened: as §3

O=[N+]([O-])c1ccc2c(c1)Cc1ccccc1-2 [2-NITROFLUORENE]
Activity [1]: Toxic

O=c1nc(N2CCN(CC3CCCCC3)CC2)sc2c([N+](=O)[O-])cc(C(F)(F)F)cc12 [MACOZINONE]
MIC [2]: 0.0004 µM (≈ 0.000183 µg/mL)

CSc1nnc(-c2cc([N+](=O)[O-])cc([N+](=O)[O-])c2)n1Cc1ccccc1
MIC99 [3]: 2 µM (≈ 0.743 µg/mL)
MIC99 [4]: 8 µM (≈ 2.97 µg/mL)
IC50 [5]: > 30 µM
MIC99 [6]: 8 µM (≈ 2.97 µg/mL)
MIC99 [7]: 4 µM (≈ 1.49 µg/mL)
Activity [8]: Active
MIC99 [9]: 500 µM (≈ 186 µg/mL)
IC50 [10]: > 30 µM
MIC99 [11]: 4 µM (≈ 1.49 µg/mL)
MIC99 [12]: 0.5 µM (≈ 0.186 µg/mL)
Activity [13]: Active
MIC99 [14]: 4 µM (≈ 1.49 µg/mL)
MIC99 [15]: 500 µM (≈ 186 µg/mL)
viability at 48 h, 30 µM [16]: 83%
viability at 48 h, 30 µM [17]: 93%
MIC99 [18]: 1 µM (≈ 0.371 µg/mL)

C[C@]1(COc2ccc(N3CCC(Oc4ccc(OC(F)(F)F)cc4)CC3)cc2)Cn2cc([N+](=O)[O-])nc2O1
MIC [2]: 0.023 µM (≈ 0.0123 µg/mL)
